# High-throughput results (PubChem BioAssay)
# Shn3 3UTR inh: reduction of Shn3 3'UTR firefly luciferase signal, primary screen, Schnurri-3 inhibitor project, cell-based, Clone20 osteoblasts, set 2; Clone20 osteoblast Shn3 3'UTR firefly luciferase, 24 h; inhibition, % at 12.5 µM; hit rate 0.52% among 360,000; AID 588674, 2011;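 active means mean inhibition of at least 75% with every replicate also reaching 75%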;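 further: 0% = median of neutral control wells and 100% = pilot-screen positive control compound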
# EBV LMP1 NFkB: EBV LMP1-driven NF-kappaB luciferase reporter inhibitors, primary screen, cell-based, luminescence, single point | LMP1-induced NF-kappaB luciferase reporter cells | inhibition, % at 12.5 µM | hit rate 0.69% among 350,000; in the data active means inhibition above about 41%;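 further: 0% = neutral control wells and 100% = reference inhibitor control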
# FN deposit inh: inhibitors of fibronectin matrix deposition, primary screen, AH1F cells, Alexa488-fibronectin fluorescence, plate reader; AH1F fibroblasts, overnight; inhibition, % at 12.6 µM; hit rate 0.086% among 350,000;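 active means mean inhibition across replicates of 30% or more, regardless of how many single replicates reach that level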;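 further: positive control wells lacked labelled fibronectin entirely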
#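 Measured by – fluorescence 485/525 nm · System – AH1F fibroblast monolayer, labelled fibronectin deposition · Amount – 10000 cells per well · Buffer or medium – serum-reduced DMEM (2% serum) · Doses – single dose, pinned · Also added – fluorescent fibronectin at 24 nM final · Schedule – 1 h cell attachment, overnight exposure to compound and label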
# aSyn UTR inh: MLPCN primary screen, SNCA 5' untranslated region; alpha-synuclein 5'UTR reporter, inhibitor activity; inhibition, % (tested at 7.5 µM); hit rate 0.82% among 300,000; AID 1813, 2009; in the data active means inhibition above about 60%;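 further: H4 neuroglioblastoma cells stably carrying SNCA 5'UTR luciferase fusion; 0% = DMSO wells and 100% = positive control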
# EWS-Fli block: EWS/Fli-driven NR0B1 reporter inhibitors, primary screen, A673 cells, NR0B1 luciferase, luminescence, MLPCN library; hit rate 0.67% among 350,000; AID 651661, 2012; viability-normalised; inhibition, % at 12.6 µM;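 active means mean inhibition of at least 50% after viability correction, with every replicate also passing that limit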;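 further: firefly luciferase signal divided by Alamar Blue viability fluorescence both relative to DMSO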
# PAX8 inh HTS: inhibitors of PAX8-driven TPO luciferase reporter, primary screen, RMG-I cells, single concentration; inhibition, % at 12.6 µM; hit rate 1.2% among 360,000; SteadyGlo, 24 h; AID 652154, 2013;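 active means mean replicate inhibition at least 60% with every replicate also reaching 60%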;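 further: luciferase light reporting Pax8 driven TPO promoter activity; plate controls were median of neutral control wells for no effect and mitoxantrone controls for full effect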
# Starred values were filed as active, the others as inactive; ? = inconclusive; . = not tested or not shown; ! = not active in a repeat. Sampled rows, rich in hits. Any-hit rate of the full collection: about 2.1%.
SMILES,Shn3 3UTR inh,EBV LMP1 NFkB,FN deposit inh,aSyn UTR inh,EWS-Fli block,PAX8 inh HTS
O=C(Nc1cccc(Cl)c1N1CCCC1)c1ccc([N+](=O)[O-])o1,-30,9,0,.,14,11
O=C(C1CCCC1)N1[C@@H](CO)[C@@H]2c3ccccc3N(S(=O)(=O)c3ccccc3)C[C@@H]21,.,.,18,.,16,-8
COCC#Cc1cnc2c(c1)C(=O)N([C@@H](C)CO)C[C@H](C)[C@@H](CN(C)Cc1ccccc1F)O2,.,.,1,.,5,.
CC(=O)NCc1nc2ccccc2n1Cc1ccccc1C,11,-5,1,32,8,-4
COC(=O)[C@]12C[C@H](CC(=O)NCc3cccc4ccccc34)C(=O)N(Cc3ccc4c(c3)OCO4)C1=C[C@H](C(C)(C)C)O[C@@H]2C,.,.,0,.,3,11
CO[C@@H]1CN(C)C(=O)c2ccc(NC(=O)Nc3ccc(Cl)cc3)cc2OC[C@H](C)N(C(=O)Nc2c(C)noc2C)C[C@H]1C,.,.,0,.,-3,-11
COc1ccccc1S(=O)(=O)N1CC[C@H]2[C@H](CO)Nc3ccc(-c4ccc(F)cc4)cc3[C@H]21,.,.,8,.,0,72*
CCN(CC)Cc1cc(Nc2ccnc3cc(Cl)ccc23)ccc1O,5,57*!,-2,-21,16,-11
CC(C)CC#Cc1ccc2c(c1)O[C@@H](CN(C)Cc1ccncc1)[C@H](C)CN([C@H](C)CO)S2(=O)=O,.,.,.,.,40,92*
Cc1ccc(S(=O)(=O)Nc2ccc3c(c2)nc(CCN2CCCC2)n3C)cc1,10,1,-2,0,1,94*
Nc1ccc(-c2nc3ccc(N)cc3s2)cc1,-1,12,0,-37,49,40
COc1cccc(-c2ccc3c(c2)[C@@H]2[C@@H](CCN2S(=O)(=O)c2cccc(OC)c2)[C@@H](CO)N3)c1,.,.,38*,.,-5,16
Cc1cc(C(=O)COc2cccnc2[N+](=O)[O-])c(C)n1-c1ccccc1,90*,?,12,100*,31,13
O=C(Nc1ccc(C(F)(F)F)cc1)N1[C@@H]2CNC[C@H]1C2c1ccc(-c2ccc(F)cc2)cc1 (stereo partly specified),.,.,-3,.,-11,-5
C[C@@H]1CN([C@H](C)CO)C(=O)Cc2cc(NS(=O)(=O)c3ccccc3)ccc2O[C@@H]1CN(C)CC1CCCCC1,.,.,.,.,64*,-3
N#C[C@H]1[C@H](c2ccc(C#CC3CCCCC3)cc2)[C@@H](CO)N1S(=O)(=O)c1ccccc1,.,.,-8,.,9,68*
O=C(Cc1nc2ccccc2[nH]1)c1cccc([N+](=O)[O-])c1,39,7,-5,-23,46,62*
O=C(Nc1cccc(F)c1)N1C[C@@H]2N[C@H](C1)C2c1ccc(-c2ccc(F)cc2)cc1 (stereo partly specified),.,.,-2,.,3,86*!
COc1ccc(C(=O)Nn2c(SCC(=O)NC3CCCC3)nc3ccccc3c2=O)cc1,-14,13,8,-50,.,.
O=C(Nc1ccc(SC(F)F)cc1)C12CCC(CC1)C2,-7,-33,-4,-80,-79,-61
O=C1NC(Cc2ccccc2)C(=O)N1Cc1cc([N+](=O)[O-])cc2c1OCOC2 (stereo unspecified),74,55*,6,-22,-12,-3
O=S(=O)(/C(=C/c1ccc(C(F)(F)F)cc1)c1nc2ccccc2[nH]1)c1ccccc1,39,-7,65*,-62,.,115*
NNc1ccc2c(C(F)(F)F)cc(C(F)(F)F)nc2n1,-10,-3,.,-10,13,19
C=CCn1c(SCC(=O)c2ccc(CNC(C)=O)o2)nc2ccccc2c1=O,-19,82*,.,-23,.,.
CCCC(=O)Nc1ccc2c(c1)C(=O)N(C)C[C@@H](OC)[C@H](C)CN(C(=O)CN(C)C)[C@H](C)CO2,.,.,-2,.,-2,.
SMILES,Shn3 3UTR inh,EBV LMP1 NFkB,FN deposit inh,aSyn UTR inh,EWS-Fli block,PAX8 inh HTS
Cc1cccc2cc(C#N)c(SCC#N)nc12,27,-2,-1,85*,15,-36
COc1ccc(NC(=O)N(C)C[C@H]2Oc3c(cccc3N(C)C)C(=O)N([C@@H](C)CO)C[C@@H]2C)cc1,.,.,.,.,1,-27
CN1C(=O)c2cc(NC(=O)c3ccc(F)c(F)c3)ccc2OC[C@@H]2O[C@H](CC(=O)O)CC[C@@H]21,.,.,-14,.,4,6
C=C/C=C/[C@@H]1C(=C)CN2[C@H]1[C@H](Cc1ccccc1)OC(=O)[C@@H]2Cc1ccccc1,.,.,.,.,3,-4
O=C(Nc1ccc2ccccc2c1)c1onc2c1CCCC2,2,-31,.,-71,.,.
Cc1ccnc(NC(=O)c2cc3ccccc3o2)c1,57,39,-2,97*,75*,58
O=C(Nc1cc(F)ccc1F)N[C@H]1CC[C@H](CCn2cc(C3CC3)nn2)O[C@H]1CO,.,.,-8,.,4,1
CCC(C(=O)OCC(=O)C1(O)CCC2C3CCC4=CC(=O)CCC4(C)C3C(O)CC21C)C(C)C (stereo unspecified),42,-3,-12,.,-1,3
Cc1cc(O)c(-c2cc(C(=O)Nc3ccc(S(=O)(=O)N4CCOCC4)cc3)[nH]n2)cc1C,30,0,-2,14,.,73*
C[C@@H]1CN([C@@H](C)CO)C(=O)c2ccccc2-c2ccccc2CO[C@@H]1CN(C)C(=O)Cc1ccccc1,.,.,3,.,.,.
Cc1ccc(S(=O)(=O)Nc2ccc3c(c2)C(=O)N([C@H](C)CO)C[C@H](C)[C@H](CN(C)Cc2ccc(C(F)(F)F)cc2)OCCCC[C@H](C)O3)cc1,.,.,-2,.,37,115*
CC1=C2[C@@H](c3ccccc3)OB(O)C[C@@H]2n2c(=O)n(-c3ccccc3)c(=O)n2C1,.,.,.,.,14,-16
CN1c2ccc(-c3cccc(F)c3)cc2[C@@H]2[C@@H](CCN2C(=O)c2ccc3c(c2)OCO3)[C@@H]1CO,.,.,-13,.,2,24
C[C@H](CO)N1C[C@H](C)[C@@H](CN(C)C(=O)N[C@H](C)c2ccccc2)OCc2ccccc2-c2c(n(C)c3ccccc23)C1=O,.,.,-1,.,-7,7
CC(C)(C)c1ccc(C(=O)Nc2nnc(SCC(=O)NCC3CCCO3)s2)cc1 (stereo unspecified),-18,49*,2,44,.,-140
CCCN(C)C[C@H]1Oc2ncc(-c3ccccc3F)cc2C(=O)N([C@H](C)CO)C[C@@H]1C,.,.,.,.,6,.
Cc1ccc2c(c1)N(C)/C(=C/c1cccc[n+]1C)S2,88*,6,-13,54,41,79*
CC(=O)Nc1ccc2c(c1)CC(=O)N(C)C[C@@H](C)[C@@H](CN(C)C(=O)OC(C)(C)C)O2,.,.,8,.,.,.
COc1ccc(S(=O)(=O)Nc2ccc3c(c2)C(=O)N([C@@H](C)CO)C[C@H](C)[C@H](CN(C)C(=O)Nc2ccc(C(F)(F)F)cc2)OCCCC[C@H](C)O3)cc1,.,.,-10,.,12,50
